Reference: PMC9200128 (Chemical Science, 2022)
No end group written: not given here.

What was measured:
[1] = test system: MDA-MB-231 cells; assay: Uptake of fluorescein labelled peptide, confocal microscopy; format: cell-based, human; details: 10 μM, confocal fluorescence, inside cells at 3 and 6 hours; Fig. 1d, e
[2] = test system: MCF-10A cells; assay: Uptake of fluorescein labelled peptide, confocal microscopy; format: cell-based, human; details: 10 μM, confocal fluorescence; Fig. 1d, e
Outline: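 MCF-10A cells were grown in 1:1 DMEM/Ham's F12 with 5% horse serum, EGF, insulin, hydrocortisone, cholera toxin and pen/strep. They were plated a day ahead at 2 × 10^5 in glass-bottom chamber dishes and exposed to fluorescein-labelled peptide (10 μM) for up to 24 h. Nuclei were stained with Hoechst 33342 and mitochondria with Rhodamine 800, then imaged by confocal microscopy over time. Data: 25 cells per field per time point, n = 5 independent experiments, mean ± SD.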

[3] = test system: rat cardio myoblast H9C2 cells; assay: Penetration and cytotoxicity in non-malignant immortalized cells; format: cell-based; details: semi-confocal microscopy, 3h incubation; Fig. S2
[4] = test system: human embryonic kidney 293 HEK cells; assay: as above; format: cell-based; details: semi-confocal microscopy, 3h incubation; Fig. S2
[5] = Body weight of xenograft mice during treatment; format: in vivo; details: 9 doses 5 mg kg−1, Fig. 6c
Outline: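 MDA-MB-231 cells (3 × 10^6) injected subcutaneously into 7–8-week-old athymic nude (FOXN1NU) mice. Dosing started 28 days after inoculation and ran for 3 weeks: either 6 doses of peptide at 50 μM (0.875 mg kg−1; 17.5 microgram/mouse) or 9 doses of doxorubicin (5 mg kg−1). Body weight and tumour size were tracked throughout.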

Compound	penetration of fluorescein-labelled peptide into MDA-MB-231 cells [1]	penetration of fluorescein-labelled peptide into MCF-10A cells [2]	entry of fluorescein-labelled peptide into H9C2 cells [3]	entry of fluorescein-labelled peptide into 293 HEK cells [4]	body weight during treatment [5]
Fl-NAF-1^44-67: NAF-1^44-67 labelled with fluorescein ({5(6)‑carboxyfluorescein}-FLGVLALLGYLAVRPFLPKKKQQK; UniProt Q8N5K1 44-67, looked up, fragment)	preferentially penetrated MDA-MB-231 cancer cells	did not permeate normal cells	no entry	no entry	
COc1cccc2c1C(=O)c1c(O)c3c(c(O)c1C2=O)C[C@@](O)(C(=O)CO)C[C@@H]3O[C@H]1C[C@H](N)[C@H](O)[C@H](C)O1 [doxorubicin]					severe decrease in body weight
